Converted amounts (≈) assume the structure as drawn.
test system: Mycobacterium tuberculosis; experiment: Antimycobacterial activity against Mycobacterium tuberculosis H37Rv ATCC 27294 after 21 to 28 days by twofold agar dilution method; format: functional
Outline: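 Twofold agar dilution on Middlebrook 7H11 agar with 10% OADC enrichment, compounds at […]. Each well received 10 μL of H37Rv suspension at 1.5 x 10⁵ cfu/mL grown in 7H9 broth with 10% ADC, giving a final inoculum of 1.5 x 10³ per well. Incubated 21–28 days. MIC read as lowest concentration completely inhibiting visible growth.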

Compound | MIC [µg/mL]
Cc1c(C(=O)c2ccc(Cl)cc2)c(=O)n(-c2ccc(Cl)cc2)n1Cc1ccc([N+](=O)[O-])cc1 | 32 (≈ 66.3 µM)
Cc1c(C(=O)c2ccc(Cl)cc2)c(=O)n(-c2ccccc2)n1Cc1ccc(F)cc1 | 32 (≈ 76 µM)
O=C(c1ccc(Cl)cc1)c1c(-c2ccccc2)[nH]n(-c2ccccc2)c1=O | 32 (≈ 85.4 µM)
Cc1ccc(-n2[nH]c(-c3ccccc3)c(C(=O)c3ccc(Cl)cc3)c2=O)cc1 | 32 (≈ 82.3 µM)
CC(C)c1[nH]n(-c2ccccc2)c(=O)c1C(=O)c1ccc(Cl)cc1 | 64 (≈ 188 µM)
Cc1[nH]n(-c2ccc(Cl)cc2)c(=O)c1C(=O)c1ccc(Cl)cc1 | 6.25 (≈ 18 µM)
O=C(c1ccc(Cl)cc1)c1c(C(F)(F)F)[nH]n(-c2ccc(Cl)cc2)c1=O | > 64
Cc1[nH]n(-c2ccc(Br)cc2)c(=O)c1C(=O)c1ccc(Cl)cc1 | 4 (≈ 10.2 µM)
Cc1c(C(=O)c2ccc(Cl)cc2)c(=O)n(-c2ccc(Cl)cc2)n1Cc1ccc(F)cc1 | 32 (≈ 70.3 µM)
O=C(c1ccc(Cl)cc1)c1c(C(F)(F)F)[nH]n(-c2ccccc2)c1=O | > 64
Cc1c(C(=O)c2ccc(Cl)cc2)c(=O)n(-c2ccccc2)n1Cc1ccc([N+](=O)[O-])cc1 | > 32
CC(C)c1[nH]n(-c2ccc(Cl)cc2)c(=O)c1C(=O)c1ccc(Cl)cc1 | 32 (≈ 85.3 µM)
Cc1nn(-c2ccccc2)c(O)c1C(=O)c1ccc(Cl)cc1 | 6.25 (≈ 20 µM)
CC(C)c1ccc(-n2[nH]c(-c3ccccc3)c(C(=O)c3ccc(Cl)cc3)c2=O)cc1 | 32 (≈ 76.8 µM)
Cc1[nH]n(-c2ccc(C(C)C)cc2)c(=O)c1C(=O)c1ccc(Cl)cc1 | 16 (≈ 45.1 µM)
Cc1c(C(=O)c2ccc(Cl)cc2)c(=O)n(-c2ccccc2)n1C | > 100
Cc1c(C(=O)c2ccc(Cl)cc2)c(=O)n(-c2ccccc2)n1Cc1ccccc1 | > 64
Cc1c(C(=O)c2ccc(Cl)cc2)c(=O)n(-c2ccc(Cl)cc2)n1Cc1ccccc1 | 16 (≈ 36.6 µM)
Cc1ccc(-n2nc(C)c(C(=O)c3ccc(Cl)cc3)c2O)cc1 | 16 (≈ 49 µM)
O=C(c1ccc(Cl)cc1)c1c(-c2ccccc2)[nH]n(-c2ccc(Cl)cc2)c1=O | 16 (≈ 39.1 µM)
Cc1[nH]n(-c2ccc(F)cc2)c(=O)c1C(=O)c1ccc(Cl)cc1 | 12.5 (≈ 37.8 µM)

— ChEMBL document CHEMBL1151800, “Synthesis, biological evaluation and SAR study of novel pyrazole analogues as inhibitors of Mycobacterium tuberculosis” (2008)
